From ChEMBL document CHEMBL1275561, “In vitro activities of doripenem, a new broad-spectrum carbapenem, against recently collected clinical anaerobic isolates, with emphasis on the Bacteroides fragilis group” (2008)
≈ marks a conversion by molar mass, not a printed value.

Tests used:
Assay type in all cases: functional
Peptostreptococcus sp. = assay: Antimicrobial activity against Peptostreptococcus sp. by agar dilution method
Summary of the method: (§1)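 Log-phase isolates were adjusted to 0.5 McFarland, and about 10^5 CFU/spot was delivered by Steers replicator. Plates were incubated anaerobically at 37°C for 48 h. MIC was the lowest concentration giving a marked growth change versus the control plate. Eubacterium lentum ATCC 43055 was the QC strain, with repeats when out of range.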

[1] = test system: Parabacteroides distasonis; assay: Antimicrobial activity against Bacteroides distasonis assessed as resistant isolates by agar dilution method
Summary of the method: (§2)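 CLSI agar dilution on enriched brucella agar (5% lysed defibrinated sheep blood, 1 μg/ml vitamin K1), plates made on test day. Log-phase inocula adjusted to 0.5 McFarland; about 10^5 CFU/spot by Steers replicator. Incubated anaerobically at 37°C for 48 h. MIC was the lowest concentration giving a marked change in growth versus the drug-free control plate. Resistance rates used CLSI anaerobe breakpoints. Controls were B. fragilis ATCC 25285 and B. thetaiotaomicron ATCC 29741.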

Bacteroides caccae [2] = assay: Antimicrobial activity against Bacteroides caccae assessed as resistant isolates by agar dilution method; summary of the method: as §2
Finegoldia magna [3] = assay: Antimicrobial activity against Finegoldia magna by agar dilution method
Summary of the method: (§3)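 Gram-positive anaerobes were tested by CLSI agar dilution on brucella agar enriched with 5% lysed defibrinated sheep blood and 1 μg/ml vitamin K1. Inoculum was log-phase growth at 0.5 McFarland, about 10^5 CFU/spot by replicator. Incubation was anaerobic, 37°C, 48 h. MIC was the lowest concentration with a marked growth change versus the drug-free plate. Eubacterium lentum ATCC 43055 was the control, and tests were repeated if it fell outside the CLSI range.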

[4] = test system: Clostridium paraputrificum; assay: Antimicrobial activity against Clostridium paraputrificum by agar dilution method
Parabacteroides merdae [5] = assay: Antimicrobial activity against Bacteroides merdae assessed as resistant isolates by agar dilution method; summary of the method: as §2
[Clostridium] innocuum [6] = Antimicrobial activity against Clostridium innocuum by agar dilution method
Clostridium tertium = assay: Antimicrobial activity against Clostridium tertium by agar dilution method
Bacteroides eggerthii [7] = assay: Antimicrobial activity against Bacteroides eggerthii assessed as resistant isolates by agar dilution method; summary of the method: as §2
Phocaeicola vulgatus [8] = assay: Antimicrobial activity against Bacteroides vulgatus assessed as resistant isolates by agar dilution method; summary of the method: as §2
[9] = test system: Peptoniphilus asaccharolyticus; assay: Antimicrobial activity against Peptoniphilus asaccharolyticus by agar dilution method; summary of the method: as §3
Bacteroides ovatus [10] = assay: Antimicrobial activity against Bacteroides ovatus by agar dilution method
Summary of the method: (§4)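 CLSI agar dilution on enriched brucella agar (5% lysed defibrinated sheep blood, 1 μg/ml vitamin K1), with drug plates made on the test day. Log-phase cells were adjusted to 0.5 McFarland, and about 10^5 CFU/spot was delivered by Steers replicator. Plates were incubated anaerobically at 37°C for 48 h. MIC was the lowest concentration giving a marked growth change versus the control plate. Controls were B. fragilis ATCC 25285 and B. thetaiotaomicron ATCC 29741.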

[11] = test system: Peptoniphilus asaccharolyticus; assay: Antimicrobial activity against Peptoniphilus asaccharolyticus assessed as resistant isolates by agar dilution method; conditions: pooled result: one value given for 4 cell lines, strains, targets or settings
Summary of the method: (§5)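 Agar dilution following CLSI on brucella agar with 5% lysed defibrinated sheep blood and 1 μg/ml vitamin K1, plates made on test day. Log-phase cells at 0.5 McFarland, about 10^5 CFU/spot by Steers replicator, 48 h anaerobic at 37°C. MIC read as the lowest concentration causing a marked growth change versus control. Resistance counted by CLSI anaerobe breakpoints. Eubacterium lentum ATCC 43055 served as control.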

Bacteroides ovatus [12] = assay: Antimicrobial activity against Bacteroides ovatus assessed as resistant isolates by agar dilution method; summary of the method: as §2
Bacteroides fragilis [13] = assay: Antimicrobial activity against Bacteroides fragilis by agar dilution method; summary of the method: as §4
Bacteroides uniformis [14] = assay: Antimicrobial activity against Bacteroides uniformis by agar dilution method; summary of the method: as §4
Cutibacterium acnes [15] = assay: Antimicrobial activity against Propionibacterium acnes assessed as resistant isolates by agar dilution method; summary of the method: as §5
Bacteroides uniformis [16] = assay: Antimicrobial activity against Bacteroides uniformis assessed as resistant isolates by agar dilution method; summary of the method: as §2
Bacteroides nordii [17] = assay: Antimicrobial activity against Bacteroides nordii assessed as resistant isolates by agar dilution method; summary of the method: as §2
Cutibacterium acnes [18] = assay: Antimicrobial activity against Propionibacterium acnes by agar dilution method; summary of the method: as §1
Clostridium subterminale = assay: Antimicrobial activity against Clostridium subterminale by agar dilution method
Parvimonas micra = assay: Antimicrobial activity against Micromonas micros by agar dilution method; summary of the method: as §3
Bacteroides eggerthii [19] = assay: Antimicrobial activity against Bacteroides eggerthii by agar dilution method; summary of the method: as §4
Bacteroides fragilis [20] = assay: Antimicrobial activity against Bacteroides fragilis assessed as resistant isolates by agar dilution method; summary of the method: as §2
Bacteroides caccae [21] = assay: Antimicrobial activity against Bacteroides caccae by agar dilution method; summary of the method: as §4
Parabacteroides merdae [22] = assay: Antimicrobial activity against Bacteroides merdae by agar dilution method; summary of the method: as §4
[23] = test system: Bacteroides thetaiotaomicron; assay: Antimicrobial activity against Bacteroides thetaiotaomicron assessed as resistant isolates by agar dilution method; summary of the method: as §2
Clostridium perfringens = assay: Antimicrobial activity against Clostridium perfringens by agar dilution method
[24] = test system: Parabacteroides distasonis; assay: Antimicrobial activity against Bacteroides distasonis by agar dilution method; summary of the method: as §4
[25] = test system: Bacteroides thetaiotaomicron; assay: Antimicrobial activity against Bacteroides thetaiotaomicron by agar dilution method; summary of the method: as §4
[Clostridium] innocuum [26] = Antimicrobial activity against Clostridium innocuum assessed as resistant isolates by agar dilution method; conditions: pooled result: one value given for 4 cell lines, strains, targets or settings
Clostridioides difficile = assay: Antimicrobial activity against Clostridium difficile by agar dilution method
Bacteroides nordii [27] = assay: Antimicrobial activity against Bacteroides nordii by agar dilution method; summary of the method: as §4
Propionibacterium [28] = assay: Antimicrobial activity against Propionibacterium sp. by agar dilution method; summary of the method: as §1
Anaerococcus prevotii = assay: Antimicrobial activity against Anaerococcus prevotii by agar dilution method; summary of the method: as §3
Propionibacterium [29] = assay: Antimicrobial activity against Propionibacterium sp. assessed as resistant isolates by agar dilution method; summary of the method: as §5
Finegoldia magna [30] = assay: Antimicrobial activity against Finegoldia magna assessed as resistant isolates by agar dilution method; summary of the method: as §5
Phocaeicola vulgatus [31] = assay: Antimicrobial activity against Bacteroides vulgatus by agar dilution method; summary of the method: as §4

CO[C@@]1(NC(=O)Cc2cccs2)C(=O)N2C(C(=O)O)=C(COC(N)=O)CS[C@@H]21 [CEFOXITIN]
MIC (Peptostreptococcus sp.): 1 µg/mL (≈ 2.34 µM)
MIC50 (Peptostreptococcus sp.): 1 µg/mL (≈ 2.34 µM)
MIC90 (Peptostreptococcus sp.): 4 µg/mL (≈ 9.36 µM)
Activity [1]: 6.7%
Activity (Bacteroides caccae [2]): 6.3%
MIC (Finegoldia magna [3]): 1 µg/mL (≈ 2.34 µM)
MIC50 (Finegoldia magna [3]): 1 µg/mL (≈ 2.34 µM)
MIC90 (Finegoldia magna [3]): 1 µg/mL (≈ 2.34 µM)
MIC50 [4]: 64 µg/mL (≈ 150 µM)
MIC90 [4]: > 128 µg/mL
Activity (Parabacteroides merdae [5]): 0%
MIC50 ([Clostridium] innocuum [6]): 64 µg/mL (≈ 150 µM)
MIC90 ([Clostridium] innocuum [6]): 128 µg/mL (≈ 299 µM)
MIC50 (Clostridium tertium): 64 µg/mL (≈ 150 µM)
MIC90 (Clostridium tertium): > 128 µg/mL
Activity (Bacteroides eggerthii [7]): 0%
Activity (Phocaeicola vulgatus [8]): 3.2%
MIC [9]: 1 µg/mL (≈ 2.34 µM)
MIC50 [9]: 1 µg/mL (≈ 2.34 µM)
MIC90 [9]: 4 µg/mL (≈ 9.36 µM)
MIC50 (Bacteroides ovatus [10]): 16 µg/mL (≈ 37.4 µM)
MIC90 (Bacteroides ovatus [10]): 64 µg/mL (≈ 150 µM)
Activity [11]: 0%
Activity (Bacteroides ovatus [12]): 14.3%
MIC50 (Bacteroides fragilis [13]): 16 µg/mL (≈ 37.4 µM)
MIC90 (Bacteroides fragilis [13]): 32 µg/mL (≈ 74.9 µM)
MIC50 (Bacteroides uniformis [14]): 16 µg/mL (≈ 37.4 µM)
MIC90 (Bacteroides uniformis [14]): 64 µg/mL (≈ 150 µM)
Activity (Cutibacterium acnes [15]): 0%
Activity (Bacteroides uniformis [16]): 9.5%
Activity (Bacteroides nordii [17]): 0%
MIC (Cutibacterium acnes [18]): 1 µg/mL (≈ 2.34 µM)
MIC50 (Cutibacterium acnes [18]): 1 µg/mL (≈ 2.34 µM)
MIC90 (Cutibacterium acnes [18]): 1 µg/mL (≈ 2.34 µM)
MIC50 (Clostridium subterminale): 64 µg/mL (≈ 150 µM)
MIC90 (Clostridium subterminale): > 128 µg/mL
MIC (Parvimonas micra): 1 µg/mL (≈ 2.34 µM)
MIC50 (Parvimonas micra): 1 µg/mL (≈ 2.34 µM)
MIC90 (Parvimonas micra): 4 µg/mL (≈ 9.36 µM)
MIC50 (Bacteroides eggerthii [19]): 16 µg/mL (≈ 37.4 µM)
MIC90 (Bacteroides eggerthii [19]): 32 µg/mL (≈ 74.9 µM)
Activity (Bacteroides fragilis [20]): 3%
MIC50 (Bacteroides caccae [21]): 16 µg/mL (≈ 37.4 µM)
MIC90 (Bacteroides caccae [21]): 32 µg/mL (≈ 74.9 µM)
MIC50 (Parabacteroides merdae [22]): 16 µg/mL (≈ 37.4 µM)
MIC90 (Parabacteroides merdae [22]): 32 µg/mL (≈ 74.9 µM)
Activity [23]: 10.3%
MIC (Clostridium perfringens): 1 µg/mL (≈ 2.34 µM)
MIC50 (Clostridium perfringens): 1 µg/mL (≈ 2.34 µM)
MIC90 (Clostridium perfringens): 4 µg/mL (≈ 9.36 µM)
MIC50 [24]: 16 µg/mL (≈ 37.4 µM)
MIC90 [24]: 32 µg/mL (≈ 74.9 µM)
MIC50 [25]: 32 µg/mL (≈ 74.9 µM)
MIC90 [25]: 64 µg/mL (≈ 150 µM)
Activity ([Clostridium] innocuum [26]): 55.6%
MIC (Clostridioides difficile): > 8 µg/mL
MIC50 (Bacteroides nordii [27]): 16 µg/mL (≈ 37.4 µM)
MIC90 (Bacteroides nordii [27]): 32 µg/mL (≈ 74.9 µM)
MIC (Propionibacterium [28]): 1 µg/mL (≈ 2.34 µM)
MIC50 (Propionibacterium [28]): 1 µg/mL (≈ 2.34 µM)
MIC90 (Propionibacterium [28]): 1 µg/mL (≈ 2.34 µM)
MIC (Anaerococcus prevotii): 1 µg/mL (≈ 2.34 µM)
MIC50 (Anaerococcus prevotii): 1 µg/mL (≈ 2.34 µM)
MIC90 (Anaerococcus prevotii): 4 µg/mL (≈ 9.36 µM)
Activity (Propionibacterium [29]): 0%
Activity (Finegoldia magna [30]): 0%
MIC50 (Phocaeicola vulgatus [31]): 8 µg/mL (≈ 18.7 µM)
MIC90 (Phocaeicola vulgatus [31]): 32 µg/mL (≈ 74.9 µM)
